Measurements collected from several papers.
Compare with care: the assays were run in different laboratories.
Target: Cholinesterase (BCHE, Homo sapiens, UniProt P06276)
Read-out: enzyme activity
Action: inhibitor

`Cn1cc(-c2cc(C(=O)NN=Cc3cccc(Br)c3)no2)c2ccccc21` has an IC50 of > 100000 nM.
`COc1ccc(S(=O)(=O)Oc2ccc(C=NNC(=O)c3ccc(F)cc3)cc2)cc1` has an IC50 of 83.6 nM (Ellman).
`O=[N+]([O-])c1c[nH]c(-c2n[nH]c(=S)n2/N=C/c2ccc(F)cc2O)c1` gave an IC50 of 7800 nM (Ellman).
`C#CCN(C)CCCCCOCc1ccc(CN(C)c2c3c(nc4ccccc24)CCCC3)cc1` has an IC50 of 610 nM (Ellman).
With `COc1cccc(C=NNC(=O)c2cc(-c3cn(C)c4ccccc34)on2)c1` the IC50 was > 100000 nM.
The IC50 of `O=[N+]([O-])c1c[nH]c(-c2n[nH]c(=S)n2/N=C/c2ccc(F)c(O)c2)c1` is reported as 9700 nM (Ellman).
`Cn1cc(-c2cc(C(=O)NN=Cc3ccncc3)no2)c2ccccc21` has an IC50 of > 100000 nM.
The IC50 of `O=[N+]([O-])c1c[nH]c(-c2n[nH]c(=S)n2/N=C/c2ccc(Br)c(Cl)c2)c1` is reported as 23100 nM (Ellman).
`COc1cccc(C=NNC(=O)c2cc(-c3cn(C)c4ccccc34)on2)c1O` has an IC50 of > 100000 nM.
`C#CCN(C)CCCCCCCOc1cccc(CN(C)c2c3c(nc4ccccc24)CCCC3)c1` gave an IC50 of 310 nM (Ellman).
With `CN(C)c1ccc(/C=N/n2c(-c3cc([N+](=O)[O-])c[nH]3)n[nH]c2=S)c(O)c1` the IC50 was 22200 nM (Ellman).
For `COc1cccc(C=NNC(=O)c2cc(-c3cn(C)c4ccccc34)on2)c1OC`, the IC50 was > 100000 nM.
`C#CCN(C)CCCCCCOc1cccc(CN(C)c2c3c(nc4ccccc24)CCCC3)c1` has an IC50 of 320 nM (Ellman).
With `O=[N+]([O-])c1c[nH]c(-c2n[nH]c(=S)n2/N=C/c2c(O)cc(O)cc2O)c1` the IC50 was 6800 nM (Ellman).
With `Cc1ccc(CN2CCN(Cc3nnc(-c4ccccc4)o3)CC2)cc1` the IC50 was > 10000 nM (Ellman).
`COc1ccc(S(=O)(=O)Oc2cc(OC)ccc2C=NNC(=O)c2ccc(F)cc2)cc1` has an IC50 of 113 nM (Ellman).
With `C#CCN(C)CCCCCOc1cccc(CN(C)c2c3c(nc4ccccc24)CCCC3)c1` the IC50 was 330 nM (Ellman).
The IC50 of `COc1ccc(S(=O)(=O)Oc2cccc(C=NNC(=O)c3ccc(F)cc3)c2)cc1` is reported as 111 nM (Ellman).
`C#CCN(C)CCCCOCc1ccc(CN(C)c2c3c(nc4ccc(C)cc24)CCCC3)cc1` has an IC50 of 1780 nM (Ellman).
For `COc1ccc(S(=O)(=O)Oc2ccc(C=NNC(=O)c3ccc(F)cc3)cc2OC)cc1`, the IC50 was 76.4 nM (Ellman).
`Cn1cc(-c2cc(C(=O)NN=Cc3ccccc3F)no2)c2ccccc21` has an IC50 of > 100000 nM.
With `O=[N+]([O-])c1c[nH]c(-c2n[nH]c(=S)n2/N=C/c2cc(O)cc(F)c2)c1` the IC50 was 9600 nM (Ellman).
`C#CCN(C)CCCCCCOCc1ccc(CN(C)c2c3c(nc4ccccc24)CCCC3)cc1` gave an IC50 of 430 nM (Ellman).
